These results are taken from ChEMBL document CHEMBL2321766, “Optimization of a Novel Series of TRPV4 Antagonists with In Vivo Activity in a Model of Pulmonary Edema” (ACS Med Chem Lett, 2013).

For series [1], the target named is T1, Transient receptor potential cation channel subfamily V member 4 (Homo sapiens, UniProt Q9HBA0). The experiment in a line: Antagonist activity at human recombinant TRPV4 expressed in BacMam virus infected HEK MSRII cells assessed as inhibition of GSK634775-induced calcium […] treated 10 mins prior to TRPV4 agonist, GSK634775 by FLIPR assay.
A short description of series [2]: Clearance in Sprague-Dawley rat plasma at 1 mg/kg, iv by HPLC-MS/MS analysis. In kind it is ADME, organism-based. The arrangement: dose 1 mg/kg, route intravenous.
A short description of series [3]: (§1) Half life in Sprague-Dawley rat plasma at 2 mg/kg, po by HPLC-MS/MS analysis. In kind it is ADME, organism-based. Set-up: dose 2 mg/kg, route oral. The conditions noted are these: Sprague-Dawley, plasma.
The nature of series [4]: Oral bioavailability in Sprague-Dawley rat at 2 mg/kg by HPLC-MS/MS analysis. In kind it is ADME, organism-based. The conditions noted are these: in vivo.
Series [5] deals with Voltage-dependent L-type calcium channel subunit alpha-1C (Homo sapiens, UniProt Q13936). Nature of the series: Inhibition of human Cav1.2 expressed in HEK293 cells assessed as decrease in calcium […] at >10 uM by FLIPR analysis. The series is classed as cell-based.
In series [6] the test system is Rattus norvegicus. The experiment in a line: Reduction of GSK-1016790A-induced decrease in mean arterial pressure in iv dosed Sprague-Dawley rat administered 30 mins prior to GSK-1016790A injection. The series is classed as functional, organism-based. The conditions noted are these: Artery. Summed up:
(§2)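 Rats given vehicle, 3 or 10 mg/kg iv 30 min before iv challenge with the TRPV4 agonist GSK1016790A at rising doses. Mean arterial pressure recorded during pretreatment and after agonist. Pulmonary edema scored as wet lung weight/body weight ratio, compared with vehicle-treated rats. Plasma drug levels measured at both doses.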

Series [7] relates to Rattus norvegicus. The experiment in a line: Decrease in lung/body weight ratio in GSK1016790A-induced Sprague-Dawley rat pulmonary edema model at 3 mg/kg, iv administered 30 mins prior to GSK-1016790A injection. In kind it is functional, organism-based. Set-up: dose 3 mg/kg. In outline:
as §2

The target of series [8] is Transient receptor potential cation channel subfamily V member 4 (Rattus norvegicus) (UniProt Q9ERZ8). Nature of the series: Agonist activity at rat TRPV4.
Series [9] concerns the target Transient receptor potential cation channel subfamily V member 4 (Rattus norvegicus, UniProt Q9ERZ8). Nature of the series: Antagonist activity at rat TRPV4.
The subject of series [10] is Rattus norvegicus. The experiment in a line: Decrease in lung/body weight ratio in GSK1016790A-induced Sprague-Dawley rat pulmonary edema model at 10 mg/kg, iv administered 30 mins prior to GSK-1016790A injection. The series is classed as functional, organism-based. The arrangement: dose 10 mg/kg. Summed up:
as §2

In series [11] the test system is Plasma. The experiment in a line: Fraction unbound in human plasma. In kind it is ADME, cell-free.
Series [12] has as its target Sodium channel protein type 5 subunit alpha (Homo sapiens, UniProt Q14524). Nature of the series: Inhibition of human Nav1.5 expressed in HEK293 cells at >10 uM. The series is classed as cell-based.
The target in series [13] is T1, Transient receptor potential cation channel subfamily V member 4. Nature of the series: Agonist activity at human TRPV4.
The subject of series [14] is Rattus norvegicus. The experiment in a line: Effect on mean arterial pressure in Sprague-Dawley rat at 3 to 10 mg/kg, iv. In kind it is ADME, organism-based, Artery. The conditions noted are these: in vivo. Set-up: dose 3-10 mg/kg, route intravenous. Summed up: as §2
The target of series [15] is Potassium voltage-gated channel subfamily A member 5 (Homo sapiens) (UniProt P22460). Nature of the series: Inhibition of human Kv1.5 expressed in CHO cells assessed as decrease in channel current at > 10 uM by patch clamp analysis. In kind it is cell-based.
Series [16] concerns Plasma. The experiment in a line: Fraction unbound in rat plasma. In kind it is ADME, cell-free.
The subject of series [17] is Plasma. Described as §1. The conditions noted are these: in vivo, BLD = below limit of detection. Set-up: dose 2 mg/kg, route oral. In kind it is ADME, organism-based.
Series [18] has as its system Plasma. The experiment in a line: Stability of the compound in Sprague-Dawley rat plasma at 1 mg/kg, iv by HPLC-MS/MS analysis. The series is classed as ADME, organism-based. As to conditions: in vivo. Set-up: dose 1 mg/kg, route intravenous.

Activity calls are given as the source filed them. The rule behind the calls is not given here.

T1 sequence (Q9HBA0 whole entry): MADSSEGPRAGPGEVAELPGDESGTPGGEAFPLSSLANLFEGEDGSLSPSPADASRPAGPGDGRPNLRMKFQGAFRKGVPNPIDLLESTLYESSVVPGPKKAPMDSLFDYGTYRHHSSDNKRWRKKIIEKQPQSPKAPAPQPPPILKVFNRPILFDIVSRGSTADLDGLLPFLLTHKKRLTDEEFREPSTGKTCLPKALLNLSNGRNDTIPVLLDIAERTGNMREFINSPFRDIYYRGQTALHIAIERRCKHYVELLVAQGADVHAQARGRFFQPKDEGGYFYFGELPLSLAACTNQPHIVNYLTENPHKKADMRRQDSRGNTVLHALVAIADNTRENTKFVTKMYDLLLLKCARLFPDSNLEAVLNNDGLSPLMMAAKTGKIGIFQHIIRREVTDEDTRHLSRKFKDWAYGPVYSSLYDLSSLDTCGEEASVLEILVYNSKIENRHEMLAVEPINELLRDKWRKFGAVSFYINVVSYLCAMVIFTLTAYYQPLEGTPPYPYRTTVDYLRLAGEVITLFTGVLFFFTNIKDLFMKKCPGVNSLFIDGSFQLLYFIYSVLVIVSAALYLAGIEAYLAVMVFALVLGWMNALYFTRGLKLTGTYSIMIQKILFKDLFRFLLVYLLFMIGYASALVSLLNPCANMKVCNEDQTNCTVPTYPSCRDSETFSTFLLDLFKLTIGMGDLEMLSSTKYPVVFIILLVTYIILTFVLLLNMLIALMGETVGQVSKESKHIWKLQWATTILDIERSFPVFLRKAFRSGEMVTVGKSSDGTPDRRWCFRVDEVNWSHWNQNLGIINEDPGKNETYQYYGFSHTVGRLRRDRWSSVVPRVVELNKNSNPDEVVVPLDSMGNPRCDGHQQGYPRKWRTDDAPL
Chain of Voltage-dependent L-type calcium channel subunit alpha-1C (Q13936 whole entry): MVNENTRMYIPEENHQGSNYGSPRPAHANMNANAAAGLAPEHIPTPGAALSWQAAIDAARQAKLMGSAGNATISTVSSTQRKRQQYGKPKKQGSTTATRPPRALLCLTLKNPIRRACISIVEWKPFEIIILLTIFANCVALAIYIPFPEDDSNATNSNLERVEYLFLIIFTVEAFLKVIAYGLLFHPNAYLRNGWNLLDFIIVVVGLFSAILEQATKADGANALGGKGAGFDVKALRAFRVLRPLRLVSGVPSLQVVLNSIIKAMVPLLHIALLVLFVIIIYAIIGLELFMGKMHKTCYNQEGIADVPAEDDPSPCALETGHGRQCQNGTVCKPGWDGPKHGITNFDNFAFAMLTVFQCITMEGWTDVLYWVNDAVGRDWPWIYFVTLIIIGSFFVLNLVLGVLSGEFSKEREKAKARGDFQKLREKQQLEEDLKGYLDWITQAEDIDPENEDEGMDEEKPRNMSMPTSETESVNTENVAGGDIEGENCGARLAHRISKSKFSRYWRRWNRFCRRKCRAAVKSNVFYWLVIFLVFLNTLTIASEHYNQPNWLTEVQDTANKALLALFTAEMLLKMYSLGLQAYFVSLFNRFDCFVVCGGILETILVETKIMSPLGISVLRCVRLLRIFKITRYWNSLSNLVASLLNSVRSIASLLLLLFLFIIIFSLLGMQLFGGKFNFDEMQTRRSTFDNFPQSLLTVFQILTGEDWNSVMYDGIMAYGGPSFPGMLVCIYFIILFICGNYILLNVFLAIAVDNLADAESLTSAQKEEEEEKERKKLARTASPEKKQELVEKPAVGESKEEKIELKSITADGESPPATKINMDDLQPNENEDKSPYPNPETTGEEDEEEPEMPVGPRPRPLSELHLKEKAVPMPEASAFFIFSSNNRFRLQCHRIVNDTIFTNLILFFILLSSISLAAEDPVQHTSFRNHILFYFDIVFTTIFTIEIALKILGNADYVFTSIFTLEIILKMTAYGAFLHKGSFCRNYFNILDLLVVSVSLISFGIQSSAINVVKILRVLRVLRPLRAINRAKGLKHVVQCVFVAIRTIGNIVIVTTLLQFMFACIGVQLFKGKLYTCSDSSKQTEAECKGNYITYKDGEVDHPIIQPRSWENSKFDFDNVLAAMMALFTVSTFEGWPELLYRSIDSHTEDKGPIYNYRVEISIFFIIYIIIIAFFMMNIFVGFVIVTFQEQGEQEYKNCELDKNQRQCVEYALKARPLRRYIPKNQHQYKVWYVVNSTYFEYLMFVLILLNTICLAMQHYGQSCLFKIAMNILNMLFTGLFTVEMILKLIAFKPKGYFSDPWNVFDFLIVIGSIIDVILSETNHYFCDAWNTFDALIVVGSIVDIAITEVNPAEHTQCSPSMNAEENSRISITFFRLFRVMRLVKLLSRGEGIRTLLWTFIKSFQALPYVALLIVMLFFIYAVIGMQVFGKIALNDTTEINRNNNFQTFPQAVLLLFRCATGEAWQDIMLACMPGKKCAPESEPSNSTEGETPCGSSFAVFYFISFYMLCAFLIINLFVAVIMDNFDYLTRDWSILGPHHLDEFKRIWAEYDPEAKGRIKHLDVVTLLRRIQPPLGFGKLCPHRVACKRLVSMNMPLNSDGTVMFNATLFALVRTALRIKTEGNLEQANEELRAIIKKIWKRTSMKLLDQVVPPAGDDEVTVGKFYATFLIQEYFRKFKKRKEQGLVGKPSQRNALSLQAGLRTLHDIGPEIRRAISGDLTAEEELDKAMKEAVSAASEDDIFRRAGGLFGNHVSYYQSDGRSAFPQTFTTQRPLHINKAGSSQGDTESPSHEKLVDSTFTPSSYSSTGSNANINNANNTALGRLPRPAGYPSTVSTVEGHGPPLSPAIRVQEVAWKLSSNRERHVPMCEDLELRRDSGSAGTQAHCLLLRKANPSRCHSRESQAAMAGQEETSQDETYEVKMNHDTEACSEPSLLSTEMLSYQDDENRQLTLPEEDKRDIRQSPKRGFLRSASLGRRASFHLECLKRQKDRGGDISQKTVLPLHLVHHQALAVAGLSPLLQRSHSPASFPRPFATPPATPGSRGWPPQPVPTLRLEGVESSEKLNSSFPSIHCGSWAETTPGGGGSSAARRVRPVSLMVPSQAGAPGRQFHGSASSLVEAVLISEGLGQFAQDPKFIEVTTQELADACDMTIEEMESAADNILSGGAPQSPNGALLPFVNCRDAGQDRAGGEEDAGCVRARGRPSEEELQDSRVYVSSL
Chain of Sodium channel protein type 5 subunit alpha (Q14524 whole entry): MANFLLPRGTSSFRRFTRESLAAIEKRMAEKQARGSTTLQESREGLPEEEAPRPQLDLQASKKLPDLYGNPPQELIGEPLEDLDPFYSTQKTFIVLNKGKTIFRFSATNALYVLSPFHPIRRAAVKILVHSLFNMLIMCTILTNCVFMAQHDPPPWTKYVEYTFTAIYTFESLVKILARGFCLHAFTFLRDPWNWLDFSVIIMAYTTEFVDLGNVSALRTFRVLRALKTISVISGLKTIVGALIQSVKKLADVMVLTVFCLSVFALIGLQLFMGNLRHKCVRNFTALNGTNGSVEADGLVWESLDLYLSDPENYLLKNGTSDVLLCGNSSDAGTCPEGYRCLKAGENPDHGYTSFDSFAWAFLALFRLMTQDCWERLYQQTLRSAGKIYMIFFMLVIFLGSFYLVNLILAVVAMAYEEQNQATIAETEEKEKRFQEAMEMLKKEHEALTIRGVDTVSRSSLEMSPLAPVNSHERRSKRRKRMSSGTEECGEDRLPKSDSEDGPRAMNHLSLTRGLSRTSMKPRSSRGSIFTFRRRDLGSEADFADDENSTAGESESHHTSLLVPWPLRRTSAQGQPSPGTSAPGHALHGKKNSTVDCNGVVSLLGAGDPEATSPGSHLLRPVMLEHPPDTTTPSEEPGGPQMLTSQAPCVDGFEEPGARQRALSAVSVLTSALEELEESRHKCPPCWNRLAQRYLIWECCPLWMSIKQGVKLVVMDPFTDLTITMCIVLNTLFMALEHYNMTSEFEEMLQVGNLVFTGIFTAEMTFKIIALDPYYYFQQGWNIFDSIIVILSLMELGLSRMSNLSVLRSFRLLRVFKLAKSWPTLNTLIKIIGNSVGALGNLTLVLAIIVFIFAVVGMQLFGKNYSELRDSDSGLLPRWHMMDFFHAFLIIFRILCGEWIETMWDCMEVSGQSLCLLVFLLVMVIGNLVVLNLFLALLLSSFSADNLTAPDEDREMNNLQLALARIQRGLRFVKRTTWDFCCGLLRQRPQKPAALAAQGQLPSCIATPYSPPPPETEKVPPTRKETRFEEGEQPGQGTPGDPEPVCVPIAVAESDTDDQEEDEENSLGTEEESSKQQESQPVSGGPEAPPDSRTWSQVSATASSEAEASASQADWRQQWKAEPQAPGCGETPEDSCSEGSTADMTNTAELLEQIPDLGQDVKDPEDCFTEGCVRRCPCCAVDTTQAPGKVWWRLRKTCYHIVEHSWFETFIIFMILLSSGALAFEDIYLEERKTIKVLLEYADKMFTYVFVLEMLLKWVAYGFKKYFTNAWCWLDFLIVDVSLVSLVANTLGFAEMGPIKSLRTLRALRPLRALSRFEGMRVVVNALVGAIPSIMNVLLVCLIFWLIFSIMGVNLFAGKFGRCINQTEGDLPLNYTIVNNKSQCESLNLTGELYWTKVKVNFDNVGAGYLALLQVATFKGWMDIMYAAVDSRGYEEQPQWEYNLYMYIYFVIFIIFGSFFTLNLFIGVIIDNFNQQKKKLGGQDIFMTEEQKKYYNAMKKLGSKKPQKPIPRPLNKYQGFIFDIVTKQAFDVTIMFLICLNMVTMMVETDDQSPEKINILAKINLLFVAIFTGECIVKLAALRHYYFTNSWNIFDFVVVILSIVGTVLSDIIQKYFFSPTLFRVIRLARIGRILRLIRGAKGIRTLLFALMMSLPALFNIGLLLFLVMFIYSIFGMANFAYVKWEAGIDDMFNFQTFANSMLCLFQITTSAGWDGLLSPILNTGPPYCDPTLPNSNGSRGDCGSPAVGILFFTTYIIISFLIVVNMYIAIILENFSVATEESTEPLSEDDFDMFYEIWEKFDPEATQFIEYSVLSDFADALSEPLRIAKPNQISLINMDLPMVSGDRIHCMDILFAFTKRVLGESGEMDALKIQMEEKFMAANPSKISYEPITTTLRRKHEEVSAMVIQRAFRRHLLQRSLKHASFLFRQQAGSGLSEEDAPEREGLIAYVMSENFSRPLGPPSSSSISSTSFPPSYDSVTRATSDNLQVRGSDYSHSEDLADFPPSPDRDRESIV

Turning to `CC(C)Nc1nc2c(C(=O)N(C)C)c(Cl)c(Cl)cc2n1C1CCN(c2ccc(C(C)(C)C)cc2)CC1`, in [1], the IC50 was 50.1 nM. This molecule also returned a clearance in series [2] of 34 mL/min/kg. The same molecule had a half-life in series [3] of 3.7 h. The bioavailability in series [4] came to 39%.
Regarding `CC(C)Nc1nc2c(C(=O)N(C)C)c(Cl)c(Cl)cc2n1-c1ccc(N2CCCCC2)cc1`, in [1], the half-maximal inhibitory concentration (IC50) turned out to be 631 nM.
For the molecule `CC(C)Nc1nc2c(C(=O)N(C)C)c(Cl)c(Cl)cc2n1CC1CCN(c2ccccc2)CC1`, the IC50 in series [1] is 5010 nM.
`CC(C)Nc1nc2c(C(=O)N(C)C)c(Cl)c(Cl)cc2n1C1CCN(c2ccc(C(C)(C)C#N)cc2)CC1`: the “inhibition (INH)” value in series [5] and in series [12] was “Not Active” throughout. Moreover, the values for the Activity entry with Rattus norvegicus [6] and with Rattus norvegicus [14] were “Dose-dependent effect” and “Non-toxic”, respectively. Moreover, the outcome (in the series with Rattus norvegicus [7]; in series [8]; in series [13]) was inactive. Further, the half-inhibitory concentration (IC50) in [1] amounted to 31.6 nM; in series [9], 32 nM. The result in the series on Rattus norvegicus [10] was Active. For the same molecule, the “Cp(f)” value in the series with Plasma [11] turned out to be 4.4%; with Plasma [16], 3.3%. This molecule returned a clearance in series [2] of 13 mL/min/kg. In [3], this molecule showed a half-life of 1.6 h. Moreover, the bioavailability in series [4] was 31%. Further, the inhibition entry in series [15] was “inactive”.
`COC(=O)C(C)(C)c1ccc(N2CCC(n3c(NC(C)C)nc4c(C(=O)N(C)C)c(Cl)c(Cl)cc43)CC2)cc1`: the half-inhibitory concentration (IC50) in [1] was 15.8 nM. Moreover, the t1/2 entry with Plasma [17] is on record as “BLD”. Also, the Stability entry with Plasma [18] is recorded as “Unstable”.
Regarding `CC(C)Nc1nc2c(C(=O)N(C)C)c(Cl)c(Cl)cc2n1C1CCN(c2ccc(C(C)(C)C(=O)O)cc2)CC1`, the IC50 in [1] was greater than 10000 nM.
For the molecule `Cc1ccc(N2CCC(n3c(NC(C)C)nc4c(C(=O)N(C)C)c(Cl)c(Cl)cc43)CC2)cc1`, in series [1], the IC50 was 126 nM. The clearance in series [2] was determined as 18 mL/min/kg. For the same molecule, the half-life in series [3] was 1.6 h. This molecule also showed a bioavailability in series [4] of 38%.
As to `CC(C)Nc1nc2c(C(=O)N(C)C)c(Cl)c(Cl)cc2n1C1CCN(C(=O)c2ccc(C(C)(C)C)cc2)CC1`, in series [1], the 50% inhibitory concentration (IC50) was found to be 1260 nM.
Consider `CC(C)Nc1nc2c(C(=O)N(C)C)c(Cl)c(Cl)cc2n1C1CCN(c2ccc(OC(C)C)cc2)CC1`, for which, in series [1], the concentration for half-maximal inhibition (IC50) stood at 12.6 nM. Moreover, the clearance in series [2] was determined as 46 mL/min/kg. In series [3], this molecule gave a half-life of 2.1 h. Besides, the bioavailability in series [4] came to 36%.
For `Cc1cccc(N2CCC(n3c(NC(C)C)nc4c(C(=O)N(C)C)c(Cl)c(Cl)cc43)CC2)c1`, in that order: 126 nM, 12 mL/min/kg, 3.2 h and 76%.
For `CC(C)Nc1nc2c(C(=O)N(C)C)c(Cl)c(Cl)cc2n1C1CCN(c2ccc(C3(C#N)CCOCC3)cc2)CC1`, in that order: 3.2 nM, 25 mL/min/kg, 2.1 h and 22%.
`CC(C)Nc1nc2c(C(=O)N(C)C)c(Cl)c(Cl)cc2n1C1CCN(c2ccc(C3CCCCC3)cc2)CC1`: the IC50 in series [1] turned out to be 31.6 nM. The clearance in series [2] came out at 9.3 mL/min/kg. The molecule further had a half-life in series [3] of 2.8 h. Moreover, in series [4], the bioavailability was found to be 7%.
Take `CC(C)Nc1nc2c(C(=O)N(C)C)c(Cl)c(Cl)cc2n1C1CCN(c2ccccc2)CC1`: the concentration for half-maximal inhibition (IC50) in [1] was 200 nM.
On the same count and under the same terms, the figure for `CC(C)Nc1nc2c(C(=O)N(C)C)c(Cl)c(Cl)cc2n1C1CCN(S(=O)(=O)c2ccc(Cl)cc2)CC1` is 3980 nM; for `CC(C)Nc1nc2c(C(=O)N(C)C)c(Cl)c(Cl)cc2n1C1CCN(C(=O)Nc2ccccc2)CC1` it is 2510 nM.
For the molecule `CC(C)Nc1nc2c(C(=O)N(C)C)c(Cl)c(Cl)cc2n1C1CCN(Cc2ccccc2)CC1`, the concentration for half-maximal inhibition (IC50) in series [1] turned out to be 1000 nM.
